The record followed here is ChEMBL document CHEMBL5344428, “Discovery, Crystallographic Studies, and Mechanistic Investigations of Novel Phenylalanine Derivatives Bearing a Quinazolin-4-one Scaffold as Potent HIV Capsid Modulators” (J Med Chem, 2023).

The term EC50 denotes the concentration at which the effect is half-maximal. As a reminder, the CC50 is the concentration that lowers cell viability or growth by half.

Series [1] relates to Human immunodeficiency virus 1. Put plainly: Antiviral activity against HIV1 IIIB infected in human MT4 cells assessed as reduction in virus induced cytopathic effect measured after 5 days by MTT assay. The class given is functional, organism-based. Particulars: Human immunodeficiency virus 1, IIIB, MT4, 120 h. Put shortly:
(§1)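 MT-4 cells were infected with HIV-1 IIIB or HIV-2 ROD, and cell viability was read by MTT. […] Each value was run in at least triplicate and averaged from at least three independent experiments.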
(Damage to the host cells serves as the signal in cytopathic effect assays.)

Series [2] is described as follows: Cytotoxicity against human MT4 cells assessed as reduction in cell viability incubated for 5 days by MTT assay. The class given is toxicity, cell-based. Particulars: MT4 cells, time 5 day. Put shortly:
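Uninfected MT-4 cells were exposed to compound, and viability was read by the MTT method. […] Each value was run in at least triplicate and averaged from at least three independent experiments.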
(In general: Formazan colour is commonly taken as a measure of viable cells.)

The subject of series [3] is Human immunodeficiency virus 2. Put plainly: Antiviral activity against HIV2 ROD infected in human MT4 cells assessed as reduction in virus induced cytopathic effect measured after 5 days by MTT assay. Format: functional, organism-based. The following applies: Human immunodeficiency virus 2, ROD, MT4, 120 h. The essentials: as §1
Series [4] in a line: Selectivity index, ratio of CC50 for cytotoxicity against human MT4 cells to EC50 for antiviral activity against HIV2 ROD infected in human MT4 cells. The class given is toxicity, cell-based. Particulars: read-out: Ratio CC50/EC50. Put shortly:
(§2)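 SI is CC50 divided by EC50. CC50 comes from MTT viability of uninfected MT-4 cells. EC50 comes from MTT-read protection of MT-4 cells infected with HIV-1 IIIB or HIV-2 ROD. Each value was run in at least triplicate.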

The nature of series [5]: Selectivity ratio of EC50 for antiviral activity against HIV1 IIIB infected in human MT4 cells to EC50 for antiviral activity against HIV2 ROD infected in human MT4 cells. Format: toxicity, cell-based. The essentials: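 Ratio is EC50 against HIV-1 IIIB divided by EC50 against HIV-2 ROD. Both EC50 values come from MTT-read protection of infected MT-4 cells.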
The nature of series [6]: Selectivity index, ratio of CC50 for cytotoxicity against human MT4 cells to EC50 for antiviral activity against HIV1 IIIB infected in human MT4 cells. Format: toxicity, cell-based. The following applies: read-out: Ratio CC50/EC50. Put shortly:
as §2

On to `COc1ccc(-n2c(SCc3ccc(S(C)(=O)=O)cc3)nnc2[C@H](Cc2ccccc2)NC(=O)Cc2c(C)[nH]c3ccccc23)cc1`, for which the EC50 in series [1] came to 2.43 µM; in series [3] it was 7.89 µM. Further, the CC50 at 120 h in series [2] was 172 µM. Further, the selectivity ratio in series [4] was determined as 22; in series [6], 71. In addition, in series [5], the “Ratio EC50” value is listed as 0.31.
`COc1ccc(N(C)C(=O)[C@H](Cc2cc(F)cc(F)c2)NC(=O)CN(Cc2ccc(F)cc2)C(=O)Cc2ccc(B(O)O)cc2)cc1`: the EC50 in series [1] turned out to be 4.33 µM; in series [3] it was 6.8 µM. In addition, the CC50 at 120 h in series [2] was determined as 18.9 µM. Besides, the selectivity ratio in series [4] stood at 3; in series [6] it was 4. For the same molecule, in series [5], the “Ratio EC50” value came out at 0.64.
As for `COc1ccc(-n2c([C@H](Cc3ccccc3)NC(=O)CN3CCN(S(=O)(=O)c4ccc(N)cc4)CC3)nc3cc(S(C)(=O)=O)ccc3c2=O)cc1`, the results for the EC50 in series [1] and in series [3] were 3.84 µM and 0.35 µM, respectively. For the same molecule, in series [2], the CC50 at 120 h is over 168 µM. In addition, the selectivity ratio in series [4] is over 481; in series [6] it was over 43.7. In addition, the “Ratio EC50” value in series [5] is 10.97.
Turning to `COc1ccc(-n2c([C@H](Cc3ccccc3)NC(=O)CN3CCN(S(=O)(=O)c4ccc([N+](=O)[O-])cc4)CC3)nc3cc(F)ccc3c2=O)cc1`, the values for the EC50 in series [1] and in series [3] were 1.99 µM and 0.56 µM, respectively. Also, the CC50 at 120 h in series [2] was over 175 µM. Further, the selectivity ratio is over 312 in series [4] and over 88 in series [6]. Moreover, in series [5], the “Ratio EC50” value was 3.55.
As for `COc1ccc(-n2c(SCc3ccc(S(N)(=O)=O)cc3)nnc2[C@H](Cc2ccccc2)NC(=O)Cc2c(C)[nH]c3ccccc23)cc1`, the EC50 in series [1] is 2.47 µM; in series [3], 3.42 µM. Moreover, in series [2], the CC50 at 120 h was over 187 µM. The selectivity ratio in series [4] is over 55; in series [6], over 76. For the same molecule, the “Ratio EC50” value in series [5] came to 0.72.
As for `COc1ccc(N(C)C(=O)[C@H](Cc2ccccc2)NC(=O)CN2CCN(C(=O)Cc3c(C)[nH]c4ccccc34)CC2=O)cc1`, the values for the EC50 in series [1] and in series [3] were 14.3 µM and 7.74 µM, respectively. The CC50 at 120 h in series [2] is 108 µM. Also, the selectivity ratio in series [4] turned out to be 13.9; in series [6], 7.73. Also, the “Ratio EC50” value in series [5] was found to be 1.84.
With `COc1ccc(N(C)C(=O)[C@H](Cc2ccccc2)NC(=O)Cn2ccc(NC(=O)c3ccc(F)cc3)cc2=O)cc1`, the EC50 was over 34.8 µM in series [1] and 16.2 µM in series [3]. In series [2], the CC50 at 120 h came to 34.8 µM. Further, in series [4], the selectivity ratio came to 2.15. In series [5], the “Ratio EC50” value was over 2.15.
On to `COc1ccc(N(C)C(=O)[C@H](Cc2cc(F)cc(F)c2)NC(=O)CN(CC2CCCCC2)C(=O)Cc2c[nH]c3ccc(Br)cc23)cc1`, for which the EC50 in series [1] and in series [3] was over 17.6 µM each time. In addition, in series [2], the CC50 at 120 h is 17.6 µM. Also, the selectivity ratio in series [4] and in series [6] was under 1 throughout.
As to `COc1ccc(N(C)C(=O)[C@H](Cc2cc(F)cc(F)c2)NC(=O)CN2CCN(C(=O)Cc3c[nH]c4ccc(Br)cc34)CC2=O)cc1`, the EC50 in series [1] and in series [3] was over 3.15 µM throughout. In addition, in series [2], the CC50 at 120 h was found to be 3.15 µM. Moreover, the selectivity ratio in series [4] and in series [6] was under 1 each time.
Regarding `COc1ccc(N(C)C(=O)[C@H](Cc2cc(F)cc(F)c2)NC(=O)CN(Cc2ccc(C#N)cc2)C(=O)Cc2cccc3ccccc23)cc1`, the EC50 in series [1] was over 189 µM; in series [3], 2.3 µM. Moreover, the CC50 at 120 h in series [2] was over 189 µM. In series [4], the selectivity ratio was over 82. Also, in series [5], the “Ratio EC50” value is on record as 82.32.
As to `COc1ccc(N(C)C(=O)[C@H](Cc2cc(F)cc(F)c2)NC(=O)CN2CCN(C(=O)Cc3c[nH]c4ccc(OC)cc34)CC2=O)cc1`, the EC50 in series [1] and in series [3] was over 15.9 µM in each case. Also, in series [2], the CC50 at 120 h came out at 15.9 µM. The selectivity ratio in series [4] and in series [6] was under 1 in each case.
